Values after ≈ are worked out from the molar mass of the structure shown. Each block holds one compound with its values, some of them ahead of it.
Tests used:
Acinetobacter baumannii [1] = test: Antibacterial activity against Acinetobacter baumannii AB5075 assessed as reduction in bacterial growth incubated for 16 hrs by broth microdilution method; format: functional
Acinetobacter baumannii [2] = test: Potentiation of Clarithromycin antibacterial activity against Acinetobacter baumannii AB5075 assessed as clarithromycin MIC at 7.5 uM incubated for 16 hrs by broth microdilution method; format: functional
Acinetobacter baumannii [3] = test: Potentiation of Clarithromycin antibacterial activity against Acinetobacter baumannii AB5075 assessed as clarithromycin MIC at 5 uM incubated for 16 hrs by broth microdilution method; format: functional
Acinetobacter baumannii [4] = test: Potentiation of Clarithromycin antibacterial activity against Acinetobacter baumannii AB5075 assessed as fold reduction in clarithromycin MIC at 7.5 uM incubated for 16 hrs by broth microdilution method; format: functional
Method in brief: (§1)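 Checkerboard-style potentiation by broth microdilution. 6 h day cultures in CAMHB diluted to 5×10^5 CFU/mL. Adjuvant added from 10 mM DMSO stock at fixed concentration throughout. […] Controls: antibiotic alone, adjuvant alone, media only. Incubated stationary at 37 °C for 16 h. MIC is lowest concentration with no visible growth; fold reduction taken against the antibiotic-alone lane.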

Acinetobacter baumannii [5] = test: Potentiation of Clarithromycin antibacterial activity against Acinetobacter baumannii AB5075 assessed as fold reduction in clarithromycin MIC at 5 uM incubated for 16 hrs by broth microdilution method; format: functional; method in brief: as §1
Acinetobacter baumannii [6] = test: Potentiation of Clarithromycin antibacterial activity against Acinetobacter baumannii AB5075 assessed as clarithromycin MIC at 15 uM incubated for 16 hrs by broth microdilution method; format: functional
Acinetobacter baumannii [7] = test: Potentiation of Clarithromycin antibacterial activity against Acinetobacter baumannii AB5075 assessed as fold reduction in clarithromycin MIC at 15 uM incubated for 16 hrs by broth microdilution method; format: functional
[8] = Antiproliferative against human HepG2 cells assessed as reduction in cell viability incubated for 24 hrs by XTT assay; format: toxicity, cell-based
[9] = Therapeutic index, ratio of IC50 for antiproliferative against human HepG2 cells assessed as reduction in cell viability to MIC for potentiation of Clarithromycin antibacterial activity against Acinetobacter baumannii […] assessed as clarithromycin MIC; format: toxicity, cell-based; conditions: read-out: TI
[10] = Stability of compound in human plasma assessed as parent compound remaining measured at 4 hrs; format: ADME, cell-free
Method in brief: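 Compound at 20 μM final in human plasma (from 10 mM DMSO stock), 37 °C; aliquots at 0, 30, 60, 120, 240 min quenched in internal standard in 1:1 ACN/MeOH, centrifuged, supernatant analysed by UPLC-MRM. Peak-area ratio to internal standard expressed as % parent remaining relative to 0 min; half-life calculated.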

[11] = Metabolic stability in human liver microsomes assessed as parent compound remaining in presence of NADPH measured at 1 hr by UV-UPLC analysis; format: ADME, Microsome
Acinetobacter baumannii [12] = test: Potentiation of Clarithromycin antibacterial activity against Acinetobacter baumannii AB5075 assessed as clarithromycin MIC at 30 uM incubated for 16 hrs by broth microdilution method; format: functional
Acinetobacter baumannii [13] = test: Potentiation of Clarithromycin antibacterial activity against Acinetobacter baumannii AB5075 assessed as fold reduction in clarithromycin MIC at 30 uM incubated for 16 hrs by broth microdilution method; format: functional; method in brief: as §1
Acinetobacter baumannii [14] = test: Potentiation of Clarithromycin antibacterial activity against Acinetobacter baumannii AB5075 assessed as reduction in clarithromycin MIC at 20 uM incubated for 16 hrs by broth microdilution method; format: functional
Acinetobacter baumannii [15] = test: Potentiation of Clarithromycin antibacterial activity against Acinetobacter baumannii AB5075 assessed as clarithromycin MIC at 10 uM incubated for 16 hrs by broth microdilution method; format: functional
Acinetobacter baumannii [16] = test: Potentiation of Clarithromycin antibacterial activity against Acinetobacter baumannii AB5075 assessed as fold reduction in clarithromycin MIC at 10 uM incubated for 16 hrs by broth microdilution method; format: functional; method in brief: as §1
Acinetobacter baumannii [17] = test: Potentiation of Clarithromycin antibacterial activity against Acinetobacter baumannii AB5075 assessed as clarithromycin MIC at 2.5 uM incubated for 16 hrs by broth microdilution method; format: functional
Acinetobacter baumannii [18] = test: Potentiation of Clarithromycin antibacterial activity against Acinetobacter baumannii AB5075 assessed as clarithromycin MIC at 1.5 uM incubated for 16 hrs by broth microdilution method; format: functional; method in brief: as §1
Acinetobacter baumannii [19] = test: Potentiation of Clarithromycin antibacterial activity against Acinetobacter baumannii AB5075 assessed as fold reduction in clarithromycin MIC at 1.5 uM incubated for 16 hrs by broth microdilution method; format: functional
Acinetobacter baumannii [20] = test: Potentiation of Clarithromycin antibacterial activity against Acinetobacter baumannii AB967 assessed as clarithromycin MIC at 10 uM incubated for 16 hrs by broth microdilution method; format: functional
Acinetobacter baumannii [21] = test: Potentiation of Clarithromycin antibacterial activity against Acinetobacter baumannii AB3560 assessed as clarithromycin MIC at 10 uM incubated for 16 hrs by broth microdilution method; format: functional
Acinetobacter baumannii [22] = test: Potentiation of Clarithromycin antibacterial activity against Acinetobacter baumannii AB3785 assessed as clarithromycin MIC at 10 uM incubated for 16 hrs by broth microdilution method; format: functional
Acinetobacter baumannii [23] = test: Potentiation of Clarithromycin antibacterial activity against Acinetobacter baumannii AB4498 assessed as clarithromycin MIC at 10 uM incubated for 16 hrs by broth microdilution method; format: functional
Acinetobacter baumannii [24] = test: Potentiation of Clarithromycin antibacterial activity against Acinetobacter baumannii AB5674 assessed as clarithromycin MIC at 10 uM incubated for 16 hrs by broth microdilution method; format: functional
Acinetobacter baumannii [25] = test: Potentiation of Clarithromycin antibacterial activity against Acinetobacter baumannii AB5711 assessed as clarithromycin MIC at 10 uM incubated for 16 hrs by broth microdilution method; format: functional
Acinetobacter baumannii [26] = test: Potentiation of Azithromycin antibacterial activity against Acinetobacter baumannii AB5075 assessed as azithromycin MIC at 30 uM incubated for 16 hrs by broth microdilution method; format: functional
Acinetobacter baumannii [27] = test: Potentiation of Azithromycin antibacterial activity against Acinetobacter baumannii AB5075 assessed as azithromycin MIC at 20 uM incubated for 16 hrs by broth microdilution method; format: functional
Acinetobacter baumannii [28] = test: Potentiation of Azithromycin antibacterial activity against Acinetobacter baumannii AB5075 assessed as azithromycin MIC at 10 uM incubated for 16 hrs by broth microdilution method; format: functional
Acinetobacter baumannii [29] = test: Potentiation of Azithromycin antibacterial activity against Acinetobacter baumannii AB5075 assessed as azithromycin MIC at 7.5 uM incubated for 16 hrs by broth microdilution method; format: functional
Acinetobacter baumannii [30] = test: Potentiation of erythromycin antibacterial activity against Acinetobacter baumannii AB5075 assessed as erythromycin MIC at 30 uM incubated for 16 hrs by broth microdilution method; format: functional
Acinetobacter baumannii [31] = test: Potentiation of erythromycin antibacterial activity against Acinetobacter baumannii AB5075 assessed as erythromycin MIC at 20 uM incubated for 16 hrs by broth microdilution method; format: functional
Acinetobacter baumannii [32] = test: Potentiation of erythromycin antibacterial activity against Acinetobacter baumannii AB5075 assessed as erythromycin MIC at 10 uM incubated for 16 hrs by broth microdilution method; format: functional
Acinetobacter baumannii [33] = test: Potentiation of erythromycin antibacterial activity against Acinetobacter baumannii AB5075 assessed as erythromycin MIC at 7.5 uM incubated for 16 hrs by broth microdilution method; format: functional
Acinetobacter baumannii [34] = test: Potentiation of rifampicin antibacterial activity against Acinetobacter baumannii AB5075 assessed as rifampicin MIC at 30 uM incubated for 16 hrs by broth microdilution method; format: functional
Acinetobacter baumannii [35] = test: Potentiation of rifampicin antibacterial activity against Acinetobacter baumannii AB5075 assessed as rifampicin MIC at 20 uM incubated for 16 hrs by broth microdilution method; format: functional
Acinetobacter baumannii [36] = test: Potentiation of rifampicin antibacterial activity against Acinetobacter baumannii AB5075 assessed as rifampicin MIC at 10 uM incubated for 16 hrs by broth microdilution method; format: functional
Acinetobacter baumannii [37] = test: Potentiation of rifampicin antibacterial activity against Acinetobacter baumannii AB5075 assessed as rifampicin MIC at 7.5 uM incubated for 16 hrs by broth microdilution method; format: functional
Method in brief: (§2)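 A. baumannii AB5075 6 h day cultures in CAMHB subcultured to 5×10^5 CFU/mL; adjuvant added from 10 mM DMSO stock at fixed concentration, then rifampicin (DMSO) twofold serially diluted in adjuvant-containing broth. Antibiotic-alone and adjuvant-alone control lanes.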

Acinetobacter baumannii [38] = test: Potentiation of rifampicin antibacterial activity against Acinetobacter baumannii AB5075 assessed as rifampicin MIC at 5 uM incubated for 16 hrs by broth microdilution method; format: functional; method in brief: as §2
Acinetobacter baumannii [39] = test: Potentiation of rifampicin antibacterial activity against Acinetobacter baumannii AB5075 assessed as fold reduction in rifampicin MIC at 10 uM incubated for 16 hrs by broth microdilution method; format: functional

MIC (Acinetobacter baumannii [1]): 50 µM (≈ 22.6 µg/mL)
MIC (Acinetobacter baumannii [2]): 0.25 mg/L
MIC (Acinetobacter baumannii [3]): 4 mg/L
MIC (Acinetobacter baumannii [6]): 0.125 mg/L
Stability [10]: 89%
Stability [11]: 54%
SMILES: Nc1nc(-c2ccc(NC(=O)Nc3cc(Br)cc(Br)c3)cc2)c[nH]1
fold change (FC) (Acinetobacter baumannii [4]): 128
fold change (FC) (Acinetobacter baumannii [5]): 8
fold change (FC) (Acinetobacter baumannii [7]): 256
IC50 at 24 h [8]: 23.2 mg/L (≈ 51.4 µM)
selectivity ratio [9]: 6.3

SMILES: Cl.Cl.Nc1nc(-c2cc(F)cc(NC(=O)Nc3cc(F)cc(-c4c[nH]c(N)n4)c3)c2)c[nH]1
MIC (Acinetobacter baumannii [1]): > 200 µM
MIC (Acinetobacter baumannii [12]): ≤ 0.062 mg/L
MIC (Acinetobacter baumannii [2]): 0.25 mg/L
MIC (Acinetobacter baumannii [3]): 0.5 mg/L
fold change (FC) (Acinetobacter baumannii [13]): >=512
fold change (FC) (Acinetobacter baumannii [4]): 128
fold change (FC) (Acinetobacter baumannii [5]): 64
fold change (FC) (Acinetobacter baumannii [14]): >=512
MIC (Acinetobacter baumannii [14]; Acinetobacter baumannii, AB5075): ≤ 0.062 mg/L
MIC (Acinetobacter baumannii [15]): 0.125 mg/L
fold change (FC) (Acinetobacter baumannii [16]): 256
IC50 at 24 h [8]: > 256 mg/L
selectivity ratio [9]: > 353
MIC (Acinetobacter baumannii [17]): 1 mg/L
MIC (Acinetobacter baumannii [18]): 2 mg/L
fold change (FC) (Acinetobacter baumannii [19]): 16
MIC (Acinetobacter baumannii [20]): ≤ 0.062 mg/L
MIC (Acinetobacter baumannii [21]): ≤ 0.062 mg/L
MIC (Acinetobacter baumannii [22]): ≤ 0.062 mg/L
MIC (Acinetobacter baumannii [23]): ≤ 0.062 mg/L
MIC (Acinetobacter baumannii [24]): ≤ 0.062 mg/L
MIC (Acinetobacter baumannii [25]): 0.125 mg/L
MIC (Acinetobacter baumannii [26]): 0.5 mg/L
MIC (Acinetobacter baumannii [27]): 1 mg/L
MIC (Acinetobacter baumannii [28]): 1 mg/L
MIC (Acinetobacter baumannii [29]): 2 mg/L
MIC (Acinetobacter baumannii [30]): 0.125 mg/L
MIC (Acinetobacter baumannii [31]): 0.25 mg/L
MIC (Acinetobacter baumannii [32]): 0.25 mg/L
MIC (Acinetobacter baumannii [33]): 1 mg/L
MIC (Acinetobacter baumannii [34]): 0.003 mg/L
MIC (Acinetobacter baumannii [35]): 0.007 mg/L
MIC (Acinetobacter baumannii [36]): 0.031 mg/L
MIC (Acinetobacter baumannii [37]): 0.06 mg/L
MIC (Acinetobacter baumannii [38]): 0.25 mg/L
fold change (FC) (Acinetobacter baumannii [39]): 32
Stability [10]: > 95%
Stability [11]: 86%
